# High-throughput results from PubChem BioAssay.
# Mcl1-Bid inh: Mcl-1/Bid interaction inhibition; AID 1021; 220,000 tested, 0.97% active; inhibition, % at 21.7 µM; Q07820; TR-FRET Mcl-1/Bid-Dy647 peptide binding, 1536-well;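 active = compounds that cut the binding signal by more than half at the single screening dose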;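 also: His-tagged Mcl-1 with europium anti-His antibody binding Bid BH3 peptide; 0% = Mcl-1 plus peptide wells and 100% = peptide-only wells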
# Target sequence (Q07820 whole entry, looked up): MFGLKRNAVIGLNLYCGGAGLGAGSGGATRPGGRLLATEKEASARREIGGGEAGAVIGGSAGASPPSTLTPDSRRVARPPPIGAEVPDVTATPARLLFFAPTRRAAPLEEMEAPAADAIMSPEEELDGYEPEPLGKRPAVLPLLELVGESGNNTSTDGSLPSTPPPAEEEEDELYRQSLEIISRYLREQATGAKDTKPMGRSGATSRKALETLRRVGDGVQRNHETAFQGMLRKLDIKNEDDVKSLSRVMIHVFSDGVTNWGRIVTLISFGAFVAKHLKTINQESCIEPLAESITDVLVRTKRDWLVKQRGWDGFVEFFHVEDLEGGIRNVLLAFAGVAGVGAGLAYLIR
# MCL1-BIM inh: inhibitors of human MCL1 binding to BIM-BH3 peptide. Q07820. GST-MCL1 / FITC-Bim-BH3 fluorescence polarization. inhibition, % at 10.9 µM. 320,000 tested, 0.68% active. AID 2057;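 active = inhibition above the mean inhibition of all tested compounds plus 3 SD, set per campaign, cut at about 40% in these data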;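 also: 0% = DMSO wells and 100% = unlabeled Bim-BH3 peptide control; higher means more loss of mP so more displacement of Bim peptide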
# T cell modulator: T cell immune modulators affecting CD8 T cell-vesicle binding; 2C CD8+ T cell-vesicle binding, flow cytometry; active compounds read low; response (vesicle binding), % at 7 µM; 330,000 tested, 0.068% active; AID 2052;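 active = response, share of CD8 T cells binding vesicles, and their 90th percentile fluorescence all below set limits, cut at about 80% in these data, passing the limit was not always enough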;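 also: values below 100% mean blocked vesicle binding to the CD8+ T cells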
#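 material = purified 2C TCR transgenic mouse naive CD8+ T cells | controls = Unloaded micro-vesicles (low), QL9 vesicles with 0.7% DMSO (high) | detection = cytometric PE anti-B7-1 and Alexa647 anti-CD8 signals after 1% paraformaldehyde fixation | incubation = binding step 1.5 h, 37 °C, antibody labelling 20 min, ice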
# Bim-Mcl-1: human Bim-Mcl-1 interaction inhibition; Q07820; Bead-based flow cytometry, Bim peptide-Mcl-1 binding; inhibition, % at 10 µM; 190,000 tested, 0.1% active; in the data active = inhibition above about 40%;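 also: 0% = no compound tracer wells and 100% = peptide blocker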
# Pemphigus Ab inh: blocks pemphigus antibody binding to human desmoglein-3; P32926; DSG3-coupled beads, scFv-anti-DSG3-GFP binding, flow cytometry; active compounds read low; binding (percent of control), % at 10 µM; 310,000 tested, 0.48% active; AID 588358;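 active = binding more than 3 SD below its plate's average and above zero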;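 also: hits lower antibody fragment binding to DSG3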
# Mcl1 Noxa PPI: Mcl-1/Noxa interaction inhibition; Q07820; TR-FRET Mcl-1/Noxa peptide binding, 2 h; inhibition, % at 21.7 µM; 220,000 tested, 1.5% active; AID 1022;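 active = compounds that cut the protein-peptide binding signal by more than 50% relative to plate controls in a single-dose test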;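 also: His-tagged Mcl-1 with rhodamine Noxa BH3 peptide and terbium anti-His antibody; 0% = Mcl-1 plus Noxa peptide wells and 100% = peptide-only wells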
# The depositor's hits bear a star; i = inactive; / = not tested or not shown; + = active, no number; ! = repeats disagree. Hits are enriched below; roughly 2.3% of the tested compounds scored in any of these assays.
SMILES,Mcl1-Bid inh,MCL1-BIM inh,T cell modulator,Bim-Mcl-1,Pemphigus Ab inh,Mcl1 Noxa PPI
COC(=O)C1=Nc2ccccc2/C1=C\c1c(O)n(-c2ccc(Br)cc2)c(=O)[nH]c1=O,-31,-19,262,0,/,77*
COc1ccc(CN2C(=O)NC(=O)/C(=C\c3cc(OC)c(OC)c(OC)c3)C2=O)cc1,-30,-2,196,1,104,-6
CN(C)[C@@H]1C(=O)C(C(N)=O)=C(O)[C@@]2(O)C(=O)C3=C(O)c4c(O)cccc4[C@@](C)(O)[C@H]3[C@H](O)[C@@H]12,72*,+,401,3,45*!,111*
O=P(O)(O)Oc1ccccc1P(=O)(c1ccccc1)c1ccccc1,/,9,280,/,100,/
CC1N(O)C2CCCCCC2N1O (configuration not stated),-23,2,232,2,/,14
COc1cc2c(C(=O)O)c(C)n(C)c2cc1Br,-25,-2,147,3,101,-7
Cc1ccc(NC(=O)CN2C(=O)CN=C(c3ccccc3)c3cc(Cl)ccc32)cc1,1,-2,273,0,97,2
COc1ccc(OC)c(-n2c(O)c(/C=C3\C(C)=Nc4ccccc43)c(=O)[nH]c2=O)c1,-73,-19,88,/,107,1
CC(C)Cc1nnc(NC(=O)CCC(=O)N2CCC3(CC2)OCCO3)s1,-9,7,i,/,100,-13
CN(C)C(Cc1ccccc1)C(=O)c1cccs1 (configuration not stated),-25,/,/,48*,/,18
COc1ccc(/C=C2/C(=O)NC(=S)N(C3CC3)C2=O)cc1CN1C(=O)c2ccccc2C1=O,46,36,857,6,95,95*
O=C1NC(=O)N(c2ccccc2)C(=O)/C1=C\c1ccc2c3c(cccc13)CC2,12,8,239,-4,/,81*
COc1ccc(N2C(=O)NC(=O)/C(=C/c3ccc([N+](=O)[O-])s3)C2=O)cc1,-11,33,305,/,101,51*
Cc1ccccc1NC(=O)N1Cc2ccccc2-n2nncc2C1,/,/,/,/,98,/
N#CCCn1cc(C=C2C(=O)NC(=O)NC2=O)c(-c2ccccc2)n1,-34,0,75,2,100,14
COc1ccc(N2C(=O)/C(=C/c3cccs3)C(=O)NC2=S)cc1,44,5,i,/,108,62*
Cc1ccc(/C=C2\C(=O)NC(=S)N(c3ccc(F)cc3)C2=O)s1,-24,21,138,0,93,29
CCCCOP(=O)(OCCCC)/C(C#N)=C(/C)O,22,3,323,-3,102,14
COc1cccc(N2C(=O)NC(=O)/C(=C/c3ccc([N+](=O)[O-])s3)C2=O)c1,-59,28,i,/,105,61*
N#CCC(=O)NN1Cc2ccccc2C1=N,0,2,509,-7,102,12
O=c1c2ccccc2nc(-c2cccs2)n1-c1ccccc1,-30,2,125,-5,96,4
C[C@]12CCC3C(CC[C@H]4C[C@H](O)CC[C@]34C)C1C[C@H](O)[C@H]2O (some centres not stated),/,/,/,/,118,/
CN1C(=O)NC(=O)C(N=Nc2ccc(Cl)cc2)C1=O (configuration not stated),/,/,/,/,92,/
C=C(CO)CC1CC(O)[C@]2(C)OC3CC4OC5C[C@]6(C)O[C@]7(C)CCC8OC9C[C@]%10(C)OC%11C(C)=CC(=O)OC%11CC%10OC9C[C@@H](C)C8OC7CC6O[C@]5(C)C/C=C\C4OC3CC2O1 (some centres not stated),7,5,/,-1,103,17
O=C(O)c1cc2ccccc2oc1=O,13,-4,529,1,98,18
SMILES,Mcl1-Bid inh,MCL1-BIM inh,T cell modulator,Bim-Mcl-1,Pemphigus Ab inh,Mcl1 Noxa PPI
CCN1C(=O)C(=C/C=C/c2ccco2)C(=O)N(CC)C1=S,47,-31,324,-11,78,73*
Cc1ccccc1NC1=NCC(C)S1 (configuration not stated),-4,2,521,0,103,7
Cc1cccc(-n2c(-c3cccs3)nc3ccccc3c2=O)c1,58*,4,132,-1,103,46
Cc1cccc(N2C(=O)/C(=C/N3CCN(C(=O)c4ccco4)CC3)C(=O)NC2=S)c1,-27,-16,392,-5,100,62*
CSc1ccc(C(=O)C2CCCN(CCCn3cccn3)C2)cc1 (configuration not stated),65*,6,138,0,102,31
Cc1ccc(N2C(=O)/C(=C/c3ccc(CN(CCC#N)S(C)(=O)=O)o3)C(=O)NC2=S)cc1,-9,35,487,0,101,69*
Nc1c(C(=O)NCc2ccco2)c2nc3ccccc3nc2n1Cc1ccc(F)cc1,53*,0,417,0,96,65*
Cn1c(O)c(Cc2ccc(OCc3ccccc3)cc2)c(=O)n(C)c1=O,/,-1,700,/,68*,/
COc1ccc2[nH]cc(CCNCc3cccnc3)c2c1,/,5,440,/,114,/
CCC(C)N1C(=O)NC(=O)C2(Cc3c(ccc4ccccc34)N(C)C2)C1=O (configuration not stated),-105,13,248,2,/,59*
CC(C)N1CCN(c2ccc(O)cc2)CC1,-67,23,578,-6,101,54*
O=C(c1ccccc1)c1ccc(N=Nc2c(O)[nH]c(=O)[nH]c2=O)cc1,-27,3,160,-3,69*,21
Cc1ccc2c(c1)C1CN(C)CCC1N2C(=O)Nc1cccc(Cl)c1 (configuration not stated),3,-4,244,37,105,99*
Cc1ccc(/C=C2\C(=O)NC(=S)N(c3ccccc3F)C2=O)s1,19,26,585,0,97,93*
O=C1C=CC(=O)C2C1C1(Cl)C(Cl)=C(Cl)C2(Cl)C1(Cl)Cl (configuration not stated),/,/,/,/,110,/
COc1ccc(CN2C(=O)C(CC(=O)NCc3ccco3)CC(C(=O)N(C)C)=C2C)cc1 (configuration not stated),/,/,/,/,106,/
COC(=O)C1C2c3ccccc3OC1(C)N=c1s/c(=C/c3cnn(C)c3C)c(=O)n12 (configuration not stated),-8,-3,355,64*,103,9
Cc1ccc(N2C(=O)NC(=O)/C(=C/c3cnc(-c4ccccc4)nc3)C2=O)cc1C,20,-10,267,-1,101,75*
CC(C)(C)c1cc([N+](=O)[O-])cc(C(C)(C)C)c1O,-27,2,209,0,/,8
Nc1ccc2c(c1)Cc1ccccc1-2,-51,-1,256,0,85,54*
